Source: PubChem
STAT3 blocker = inhibitors of IL-6 induced STAT3 signaling | U3A cells, IL-6 STAT3-luciferase reporter, luminescence; host cell line lacks STAT1 | inhibition, % at 5.5 µM | 0.89% of 190,000 active | AID 862;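 active = inhibition above the mean inhibition across all screened compounds plus 3 SD, cut at about 44% in these data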;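 also: 0% = DMSO only wells and 100% = 100 µM nifuroxazide control wells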
STAT3 activator = activators of IL-6 induced STAT3 signaling. activation (% of control), % at 5.6 µM. 0.91% of 190,000 active. AID 871. U3A cells, IL-6 STAT3-luciferase reporter, luminescence; 100% = signal with IL-6 EC80 alone;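 active = activation above the screen-wide mean of compound activation plus 3 SD, cut at about 130% in these data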;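 also: 0% = background luminescence of wells with medium and substrate only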
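Material: human U3A cells carrying STAT3-luciferase construct. Measured by: reporter luminescence signal. Timing: compound 1 h, then IL-6 6 h at 37 °C.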
STAT1 inh = reduces IFN-gamma driven STAT1 reporter signal; inhibition, % at 5.5 µM; NIH 3T3 STAT1-luciferase reporter, luminescence; 0.35% of 200,000 active;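 active = inhibition above a set limit, the mean inhibition across all tested compounds plus 3 SD, cut at about 34% in these data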;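 also: 0% = IFN-gamma with DMSO and 100% = IFN-gamma with 300 µM nifuroxazide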
HSP90 refold inh = HSP90 refolding inhibition in rabbit reticulocyte lysate | luciferase refolding luminescence, 3 h | inhibition, % at 5.6 µM | 0.91% of 290,000 active | AID 1789;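 active = inhibition above the screen-wide mean plus 3 SD, computed separately per campaign, cut at about 16% in these data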;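 also: 0% = DMSO wells and 100% = 60 µM geldanamycin wells; inhibitors lower the luminescence because luciferase stays unfolded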
HSP90 confirm = HSP90 inhibition, confirmation assay; shares compounds with HSP90 refold inh; rabbit reticulocyte lysate, luciferase refolding luminescence, 3 h; inhibition, % at 5.9 µM; 64% of 2,300 active; in the data active = inhibition above about 18%;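 also: 0% = vehicle wells and 100% = reference inhibitor wells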
FLuc counter = firefly luciferase inhibition, HSP90 counter-screen; shares compounds with HSP90 refold inh; purified native firefly luciferase, luminescence; inhibition, % at 5.9 µM; 48% of 2,300 active; AID 1847;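 active = inhibition above the mean inhibition of all tested sample wells plus 3 SD, cut at about 10% in these data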;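 also: 0% = DMSO with luciferase and 100% = wells lacking luciferase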
Target sequence (P08659 whole entry, looked up): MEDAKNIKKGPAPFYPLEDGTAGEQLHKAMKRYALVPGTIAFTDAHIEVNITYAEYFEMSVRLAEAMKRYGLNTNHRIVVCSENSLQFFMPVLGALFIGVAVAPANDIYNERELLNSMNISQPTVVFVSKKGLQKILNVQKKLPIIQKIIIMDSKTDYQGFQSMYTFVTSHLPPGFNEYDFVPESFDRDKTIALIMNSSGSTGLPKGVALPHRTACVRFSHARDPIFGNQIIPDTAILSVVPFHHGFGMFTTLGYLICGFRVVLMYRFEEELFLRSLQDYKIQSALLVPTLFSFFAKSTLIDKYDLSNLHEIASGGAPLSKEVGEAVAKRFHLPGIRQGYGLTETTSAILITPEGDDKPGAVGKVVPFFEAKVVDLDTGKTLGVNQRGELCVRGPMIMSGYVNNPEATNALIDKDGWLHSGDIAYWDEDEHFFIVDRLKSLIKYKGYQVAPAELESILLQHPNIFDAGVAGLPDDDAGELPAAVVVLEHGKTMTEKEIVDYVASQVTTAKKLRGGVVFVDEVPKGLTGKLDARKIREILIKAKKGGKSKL
An asterisk follows results filed as active; / = no result shown. Rows were chosen to be rich in hits. Some 2% of all compounds tested hit in one or more screens of this group.

SMILES | STAT3 blocker | STAT3 activator | STAT1 inh | HSP90 refold inh | HSP90 confirm | FLuc counter
CN1CCN(CCNC(=O)c2ccc3nc(-c4ccc(F)cc4)c(-c4ccc(F)cc4)nc3c2)CC1 | / | / | / | -3 | / | /
Cc1cc2c(NCCc3ccccc3)ncnc2s1 | / | / | / | 3 | / | /
CCOC(=O)c1cnc(-c2ccccc2)nc1N | -1 | 103 | -56 | -2 | / | /
Cc1c(NC(=O)c2ccc(-c3ccccc3)cc2)cccc1C(=O)O | / | / | / | 75* | 81* | 63*
Cc1ccc(C(=O)O/N=C(\N)c2ccccn2)c(Cl)c1 | / | / | / | 94* | 96* | 91*
COc1cccc(N=c2oc3ccccc3cc2-c2nc3ccccc3[nH]2)c1 | -47 | 143* | -51 | 24* | -2 | -13
COc1cc(OC)cc(C(=O)NC2CCN(CCCOc3ccccc3)CC2)c1 | / | / | / | 2 | / | /
COC(=O)c1ccc(Nc2nc3ccc(C)cc3n3cnnc23)cc1 | / | / | / | 38* | 42* | 10*
Cc1cccc(C(=O)NC(=S)Nc2ccc(N3CCOCC3)cc2)c1 | 8 | 97 | -8 | 1 | / | /
Cc1ccc(N2CC(C(=O)N3CCC(C(=O)NC(C)(C)C)CC3)CC2=O)cc1 (configuration not stated) | / | / | / | 0 | / | /
Cc1sc(N)nc1-c1ccc2c(c1)OCCO2 | / | / | / | 1 | / | /
CC(=O)c1ccc(S(=O)(=O)NC2CCCCCCC2)cc1 | / | / | / | 0 | / | /
CCc1nnc(N/N=C/c2ccc(-c3ccc([N+](=O)[O-])cc3)o2)n1N | 4 | 102 | -20 | 36* | -3 | -6
Oc1ccccc1C1NN=C(c2ccccc2)S1 (configuration not stated) | / | / | / | 24* | 33* | 18*
Cc1[nH]c2ccccc2c1C(=O)NS(=O)(=O)Nc1ccc(Cl)cc1 | -5 | 106 | 2 | 18* | 1 | -2
CCNc1c(NS(=O)(=O)c2ccc([N+](=O)[O-])cc2)c(=O)oc2ccccc12 | / | / | / | -3 | / | /
O=C(O)/C(=C\c1ccc(-c2ccccc2[N+](=O)[O-])o1)c1ccccc1 | / | / | / | 34* | -5 | -9
Cc1ccc(Nc2nc(CSc3nnc(-c4cccs4)o3)cs2)cc1 | 0 | 104 | -14 | -1 | / | /
c1ccc(C2c3[nH]c4ccccc4c3CCN2Cc2cccn2-c2ccccn2)nc1 (configuration not stated) | / | / | / | 4 | / | /
O=C(NCc1ccccn1)c1cccn1-c1ncc(C(F)(F)F)cc1Cl | -4 | 105 | 2 | 41* | 3 | -1
COc1cc(/C=N/O)ccc1OCc1ccc(C(=O)O)cc1 | 111* | 9 | 93* | 76* | 85* | 80*
CC(C)CCn1cnc2c(oc3nc4c(cc32)CCCC4)c1=O | / | / | / | 19* | 51* | 35*
CCOc1ccc(C(=O)Nc2cccc(C(=O)O)c2C)cc1Cl | 75* | 39 | 51* | 88* | 92* | 68*
CN(C)c1ccc(/C=C(\C#N)c2ccccn2)cc1 | 99* | 18 | 54* | 66* | 84* | 78*
Oc1c(N=Nc2ccccc2)sc2ccccc12 | / | / | / | 18* | 48* | 39*
SMILES | STAT3 blocker | STAT3 activator | STAT1 inh | HSP90 refold inh | HSP90 confirm | FLuc counter
COc1ccc(NC(=O)CSc2nnc(CNC(=O)COc3ccc(Cl)cc3)o2)cc1 | 3 | 99 | 0 | 4 | / | /
COC1=C/C(=C/c2c(O)c(C#N)c3ccccn23)C=CC1=O | / | / | / | 26* | 0 | -1
Cc1oc2cc3c(C(=O)N4CCCCC4)c(C)oc3cc2c1C(=O)N1CCCCC1 | -31 | 132 | -43 | 74* | 68* | 33*
O=C(NNC(=S)NC(=O)c1cccnc1)c1ccc(F)cc1 | / | / | / | 28* | 1 | -2
FC(F)(F)c1cc(C(F)(F)F)c2ccc(N3CCN(c4ccc(Cl)cc4)CC3)nc2n1 | 14 | 93 | 2 | -1 | / | /
CC(C)c1cc(C(=O)O)c2cnn(C(C)C)c2n1 | / | / | / | 2 | / | /
Cc1ccc(C)c(N2CCN(C(=O)CCS(=O)(=O)c3ccc4c(c3)CCN4C(=O)C3CC3)CC2)c1 | / | / | / | -1 | / | /
CCn1nc(C(=O)NNC(=O)CCOc2cc(C)ccc2C)c2ccccc2c1=O | / | / | / | -3 | / | /
Clc1ccc(OCCN2CCOCC2)cc1 | / | / | / | 18* | -5 | -5
COc1cc(/C=N/Nc2ccc(Cl)c(C(=O)O)c2)ccc1OC(=O)c1ccccc1F | / | / | / | 54* | 80* | -28
COc1ccc(C(=O)NC(=S)Nc2nc(C)c(C(=O)N(C)C)s2)cc1 | 1 | 104 | -9 | 0 | / | /
O=C(CCc1ccc(O)c(O)c1)N/N=C/c1ccc2c(c1)OCO2 | / | / | / | -1 | / | /
C=C1C2(C(=O)NCc3ccco3)CCC(C2)C1(C)C (configuration not stated) | -4 | 103 | -5 | 20* | -6 | -9
O=C1CN(C(=O)c2ccc(Cl)c(S(=O)(=O)N3CCc4ccccc43)c2)c2ccccc2N1 | / | / | / | -3 | / | /
O=C(/C=C/c1ccco1)N1CCc2ccccc21 | 35 | 73 | 12 | 24* | 41* | 25*
N/C(=N\OC(=O)c1ccccc1Cl)c1ccncc1 | 15 | 92 | -67 | -3 | / | /
COc1ccccc1N1CCN(Cc2c[nH]c3ccccc23)CC1 | / | / | / | -1 | / | /
Cc1c(-c2nc(-c3ccc(C(F)(F)F)cc3)no2)n(C)oc1=O | / | / | / | 18* | 74* | -10
Cc1[nH]n(-c2ccccc2)c(=O)c1C(c1ccc(O)c([N+](=O)[O-])c1)c1c(C)[nH]n(-c2ccccc2)c1=O | -8 | 112 | -12 | 26* | -3 | -3
CNC(=O)COC(=O)c1c2c(nc3ccccc13)CCC2 | / | / | / | 5 | / | /
Cc1ccc(C)c(N(Cc2cc3ccc(C)cc3[nH]c2=O)C(=O)c2ccco2)c1 | / | / | / | 18* | 1 | -5
Cc1cc(C)n2nc(-c3ccccc3)cc2n1 | -20 | 119 | -47 | -1 | / | /
COc1ccc(-n2ncc3c(NCCCN4CCOCC4)ncnc32)cc1 | -6 | 108 | -38 | 28* | 32* | 32*
COc1nc(C)ccc1-c1noc(-c2ccco2)n1 | 27 | 80 | -33 | 19* | 33* | 24*
CCCCCOC(=O)Nc1nnc(CCCCC)s1 | -1 | 102 | -1 | -3 | / | /
SMILES | STAT3 blocker | STAT3 activator | STAT1 inh | HSP90 refold inh | HSP90 confirm | FLuc counter
Cc1cc(NC(=O)CSc2nnc(CNC(=O)c3c(F)cccc3F)o2)no1 | / | / | / | 0 | / | /
c1ccc2c(c1)CCN(c1nc3cc4c(cc3s1)OCCO4)C2 | 88* | 24 | 37* | 54* | 73* | 74*
COc1ccc2nc(NC(=O)CSc3cn[nH]n3)sc2c1 | / | / | / | 0 | / | /
CCCN(Cc1cc2cc(C)ccc2[nH]c1=O)C(=O)c1cccc([N+](=O)[O-])c1 | / | / | / | 3 | / | /
O=C(CN(Cc1ccccc1)C(=O)CCC(=O)Nc1ccccn1)NCc1ccc(F)cc1 | / | / | / | 5 | / | /
CN(C)c1ccc(Nc2nc(N)c3ccccc3n2)cc1 | / | / | / | 71* | 92* | 78*
